According to ChEMBL document CHEMBL4118213, “Drug efficacy of novel 3-O-methoxy-4-halo disubstituted 5,7-dimethoxy chromans; evaluated via DNA gyrase inhibition, bacterial cell wall lesion and antibacterial prospective” (Bioorg Med Chem, 2018):
≈ marks a conversion by molar mass, not a printed value. Calls of active or inactive are those of the source. The rule behind the calls is not given here.

Experiments:
DNA gyrase = DNA gyrase (Staphylococcus aureus, UniProt P0A0K8+P20831); assay: Inhibition of Staphylococcus aureus DNA gyrase assessed as reduction in relaxation of pBR322 DNA by […] analysis; assay type: protein-complex assay
In short: (§1)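 pBR322 DNA incubated with S. aureus DNA gyrase with or without compound (1.5 µg) and novobiocin as positive control. Products resolved by gel electrophoresis. IC50 from the dose–response curve; mean of duplicate or triplicate measurements.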

[1] = target: DNA gyrase (Staphylococcus aureus) (UniProt P0A0K8+P20831); assay: Inhibition of Staphylococcus aureus DNA gyrase assessed as reduction in relaxation of pBR322 DNA at 1.5 ug by […] analysis relative to control; assay type: protein-complex assay; in short: as §1
Klebsiella pneumoniae = assay: Antibacterial activity against Klebsiella pneumoniae MTCC 530; assay type: functional
In short: (§2)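 MIC determined against six bacterial strains over a range of concentrations, with 1% DMSO as the untreated control and novobiocin as the standard. Values are averages of n = 5.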

Escherichia coli = assay: Antibacterial activity against Escherichia coli MTCC 443; assay type: functional; in short: as §2
Pseudomonas aeruginosa = assay: Antibacterial activity against Pseudomonas aeruginosa MTCC 424; assay type: functional; in short: as §2
Staphylococcus aureus = assay: Antibacterial activity against Staphylococcus aureus MTCC 96; assay type: functional; in short: as §2
[2] = tested on: Corynebacterium diphtheriae; assay: Antibacterial activity against Corynebacterium diphtheriae MTCC 116; assay type: functional; in short: as §2
Streptococcus pyogenes = assay: Antibacterial activity against Streptococcus pyogenes MTCC 442; assay type: functional; in short: as §2
[3] = tested on: Corynebacterium diphtheriae; assay: Antibacterial activity against Corynebacterium diphtheriae MTCC 116 assessed as cell wall degradation by measuring dead cells measured every 30 mins up to 180 mins by microscopic method; assay type: functional, organism-based
In short: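 C. diphtheriae was grown overnight in Loeffler medium and examined after treatment. Dead cells/cell debris were estimated every 30 min until whole-culture death. Total and dead cell stains were applied for 1 h in the dark at room temperature, then fluorescence was read at Ex 490/Em 525 and Ex 536/Em 617 nm, in triplicate.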

Erythrocyte [4] = assay: Hemolytic activity in human RBC assessed as mean absorbance (reference value: 0.1868 +/- 0.033); assay type: ADME, cell-based
In short: (§3)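 Human red blood cell membrane stabilization tested at various concentrations (n = 4) in 96-well format, with distilled water taken as 100% hemolysis. Absorbance read-out; IC50 taken from the percentage inhibition versus concentration curve.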

Erythrocyte [5] = assay: Hemolytic activity in human RBC assessed as membrane mortification by measuring […] stabilization by absorbance method relative to control; assay type: ADME, cell-based; design: concentration or dose not given beside the values; in short: as §3
Erythrocyte [6] = assay: Hemolytic activity in human RBC assessed as membrane mortification by absorbance method; assay type: ADME, cell-based; in short: as §3
MCF10 = assay: Cytotoxicity against human MCF10 cells after 8 hrs by MTT assay; assay type: cell-based; conditions: mcf10, 8 h
In short: (§4)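 MTT assay on MCF-7 and MCF-10 cells (n = 4), with DMSO as control and doxorubicin as standard. Viability was read at several times after treatment and calculated as mean OD/control OD × 100%.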

MCF7 = assay: Cytotoxicity against human MCF7 cells after 8 hrs by MTT assay; assay type: cell-based; conditions: for Activity: human, mcf7, 8 h; in short: as §4
[7] = Cytotoxicity against human MCF7 cells assessed as cell viability after 4 hrs by MTT assay relative to control; assay type: cell-based; design: concentration or dose not given beside the values; conditions: read-out: Activity; in short: as §4
[8] = Cytotoxicity against human MCF7 cells assessed as cell viability after 6 hrs by MTT assay relative to control; assay type: cell-based; design: concentration or dose not given beside the values; conditions: read-out: Activity; in short: as §4

SMILES | IC50 (DNA gyrase) [nM] | inhibition [1] [%] | MIC (Klebsiella pneumoniae) [µg/mL] | MIC (Escherichia coli) [µg/mL] | MIC (Pseudomonas aeruginosa) [µg/mL] | MIC (Staphylococcus aureus) [µg/mL] | MIC [2] [µg/mL] | MIC (Streptococcus pyogenes) [µg/mL] | Activity [3] | Activity (Erythrocyte [4]) | Activity (Erythrocyte [5]) [%] | IC50 (Erythrocyte [6]) [µg/mL] | Activity (MCF10) | Activity (MCF7) | viability at 4 h [7] [%] | viability at 6 h [8] [%] | IC50 (MCF7; Homo sapiens, MCF7, 8 h) [nM]
COc1cc(OS(=O)(=O)C(F)(F)F)c2c(c1C(C)=O)OC(C)(C)C=C2 | 2.5 | 94 | 0.64 (≈ 1.68 µM) | 0.64 (≈ 1.68 µM) | 0.84 (≈ 2.21 µM) | 0.02 (≈ 0.0526 µM) | 0.04 (≈ 0.105 µM) | 0.83 (≈ 2.18 µM) | Active | 0.4852 | 98.84 | 0.0012 (≈ 0.00316 µM) | Non-Toxic |  | 20 | 16 | 10
COc1c(Br)c(OC)c(C(C)=O)c2c1C=CC(C)(C)O2 | 1.86 to 24 | 78 to 94 | 1.99 (≈ 5.83 µM) | 2.13 (≈ 6.24 µM) | 3.12 (≈ 9.14 µM) | 0.99 (≈ 2.9 µM) | 1.08 (≈ 3.17 µM) | 2.04 (≈ 5.98 µM) | Active | 0.3634 | 86.16 | 0.124 (≈ 0.364 µM) |  |  |  |  | 
CO[C@@H]1[C@@H](OC(N)=O)[C@@H](O)[C@H](Oc2ccc3c(O)c(NC(=O)c4ccc(O)c(CC=C(C)C)c4)c(=O)oc3c2C)OC1(C)C [NOVOBIOCIN] |  |  | 0.5 to 0.75 (≈ 0.816 to 1.22 µM) | 4.94 to 5 (≈ 8.06 to 8.16 µM) | 1.75 to 100 (≈ 2.86 to 163 µM) | 0.78 to 0.92 (≈ 1.27 to 1.5 µM) | 1.32 (≈ 2.15 µM) | 3.24 (≈ 5.29 µM) |  |  |  |  |  |  |  |  | 
COc1cc2c(c(O)c1C(C)=O)C(=O)CC(C)(C)O2 | 1.86 to 24 | 78 to 94 | 2.24 (≈ 8.48 µM) | 0.99 (≈ 3.75 µM) | 1.67 (≈ 6.32 µM) | 1 (≈ 3.78 µM) | 1.02 (≈ 3.86 µM) | 3.12 (≈ 11.8 µM) | Active | 0.3841 | 80.65 | 1.24 (≈ 4.69 µM) |  |  |  |  | 
CO[C@@H]1[C@@H](OC(=O)c2ccc(C)[nH]2)[C@@H](O)[C@H](Oc2ccc3c(O)c(NC(=O)c4ccc(O)c(CC=C(C)C)c4)c(=O)oc3c2Cl)OC1(C)C |  | 86 |  |  |  |  |  |  |  |  |  |  |  |  |  |  | 
COc1ccc2c(c1)c(CC(=O)O)c(C)n2C(=O)c1ccc(Cl)cc1 [INDOMETHACIN] |  |  |  |  |  |  |  |  |  | 0.3834 | 85.64 | 0.086 (≈ 0.24 µM) |  |  |  |  | 

Continued, in another order:

IC50 (DNA gyrase) [nM] | inhibition [1] [%] | MIC (Klebsiella pneumoniae) [µg/mL] | MIC (Escherichia coli) [µg/mL] | MIC (Pseudomonas aeruginosa) [µg/mL] | MIC (Staphylococcus aureus) [µg/mL] | MIC [2] [µg/mL] | MIC (Streptococcus pyogenes) [µg/mL] | SMILES | Activity [3] | Activity (Erythrocyte [4]) | Activity (Erythrocyte [5]) [%] | IC50 (Erythrocyte [6]) [µg/mL] | Activity (MCF10) | Activity (MCF7) | viability at 4 h [7] [%] | viability at 6 h [8] [%] | IC50 (MCF7; Homo sapiens, MCF7, 8 h) [nM]
10 | 78 to 94 | 2.18 (≈ 7.36 µM) | 2.24 (≈ 7.56 µM) | 4.52 (≈ 15.3 µM) | 0.92 (≈ 3.1 µM) | 0.99 (≈ 3.34 µM) | 2.85 (≈ 9.62 µM) | COc1cc(OC)c2c(c1C(C)=O)OC(C)(C)[C@H](O)[C@@H]2O | Active | 0.3888 | 85.31 | 0.88 (≈ 2.97 µM) | Non-Toxic | Dose-dependent effect | 20 | 16 | 
1.86 to 24 | 78 to 94 | 0.96 (≈ 2.92 µM) | 1 (≈ 3.04 µM) | 1.02 (≈ 3.1 µM) | 0.18 (≈ 0.547 µM) | 0.21 (≈ 0.639 µM) | 1.07 (≈ 3.25 µM) | COc1cc(OC)c2c(c1C(C)=O)OC(C)(C)C(OC)C2Cl (configuration not stated) | Active | 0.3659 | 86.37 | 0.222 (≈ 0.676 µM) |  |  |  |  | 
9.5 | 78 to 94 | 0.76 (≈ 2.43 µM) | 0.92 (≈ 2.95 µM) | 0.94 (≈ 3.01 µM) | 0.16 (≈ 0.512 µM) | 0.92 (≈ 2.95 µM) | 0.94 (≈ 3.01 µM) | COc1cc(OC)c2c(c1C(C)=O)OC(C)(C)C(OC)C2F (configuration not stated) | Active | 0.3947 | 85.15 | 0.0922 (≈ 0.295 µM) | Non-Toxic | Dose-dependent effect | 20 | 16 | 
1.86 to 24 | 78 to 94 | 3.88 (≈ 13.1 µM) | 4.1 (≈ 13.8 µM) | 3.01 (≈ 10.2 µM) | 1.54 (≈ 5.2 µM) | 1.28 (≈ 4.32 µM) | 5.02 (≈ 16.9 µM) | COc1cc2c(c(OC)c1C(C)=O)[C@H](O)[C@H](O)C(C)(C)O2 | Active | 0.3611 | 80.88 | 1 (≈ 3.38 µM) |  |  |  |  | 
1.86 to 24 | 78 to 94 | 0.92 (≈ 3.1 µM) | 0.84 (≈ 2.83 µM) | 1.01 (≈ 3.41 µM) | 0.64 (≈ 2.16 µM) | 0.9 (≈ 3.04 µM) | 1.02 (≈ 3.44 µM) | COc1cc(OC)c2c(c1C(C)=O)OC(C)(C)[C@@H](O)[C@H]2O | Active | 0.4046 | 88.52 | 0.0094 (≈ 0.0317 µM) |  |  |  |  | 
1.86 to 24 | 78 to 94 |  |  |  |  |  |  | COc1cc(OC)c2c(c1C(C)=O)OC(C)(C)C(O)C2Br (configuration not stated) |  |  |  |  |  |  |  |  | 
3.5 | 90 | 0.72 (≈ 2.29 µM) | 0.68 (≈ 2.16 µM) | 0.87 (≈ 2.76 µM) | 0.08 (≈ 0.254 µM) | 0.68 (≈ 2.16 µM) | 0.87 (≈ 2.76 µM) | COc1cc(O)c2c(c1C(C)=O)OC(C)(C)C(OC)C2Cl (configuration not stated) | Active | 0.4242 | 93.25 | 0.0102 (≈ 0.0324 µM) | Non-Toxic | Dose-dependent effect | 20 | 16 | 
7.5 | 78 to 94 | 0.9 (≈ 3.62 µM) | 0.88 (≈ 3.54 µM) | 1.02 (≈ 4.11 µM) | 0.1 (≈ 0.403 µM) | 0.82 (≈ 3.3 µM) | 1 (≈ 4.03 µM) | COc1cc(O)c2c(c1C(C)=O)OC(C)(C)C=C2 | Active | 0.4624 | 90.45 | 0.0182 (≈ 0.0733 µM) | Non-Toxic | Dose-dependent effect | 20 | 16 | 
